We go through 17 compounds from ChEMBL document CHEMBL1137518, “Synthesis, biological evaluation and molecular modelling of sulfonohydrazides as selective PI3K p110alpha inhibitors” (Bioorg Med Chem, 2007).

What is called IC50 is the midpoint of a concentration-inhibition curve.

Test [1] in a line: Antiproliferative activity against human NZB5 cells. The test is classed as functional, cell-based. A digest of the protocol:
(§1)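 Early-passage human cancer cell lines grown in alpha-modified MEM with insulin, transferrin, selenite and 5% FBS; 1000 cells per well. Drug added in 10-fold concentration steps up to 20 µM; incubated five days under 5% O2, 5% CO2, 90% N2. [3H]thymidine (0.04 µCi/well) added for the last 6 h, incorporation counted. Duplicates per dose; IC50 from exponential least-squares fit.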

Test [2] in a line: Antiproliferative activity against human NZOV9 cells. Type of test: functional, cell-based. A digest of the protocol: as §1
The target in test [3] is T1, Phosphatidylinositol 4,5-bisphosphate 3-kinase catalytic subunit delta isoform (Homo sapiens, UniProt O00329).
T1 sequence (O00329 whole entry): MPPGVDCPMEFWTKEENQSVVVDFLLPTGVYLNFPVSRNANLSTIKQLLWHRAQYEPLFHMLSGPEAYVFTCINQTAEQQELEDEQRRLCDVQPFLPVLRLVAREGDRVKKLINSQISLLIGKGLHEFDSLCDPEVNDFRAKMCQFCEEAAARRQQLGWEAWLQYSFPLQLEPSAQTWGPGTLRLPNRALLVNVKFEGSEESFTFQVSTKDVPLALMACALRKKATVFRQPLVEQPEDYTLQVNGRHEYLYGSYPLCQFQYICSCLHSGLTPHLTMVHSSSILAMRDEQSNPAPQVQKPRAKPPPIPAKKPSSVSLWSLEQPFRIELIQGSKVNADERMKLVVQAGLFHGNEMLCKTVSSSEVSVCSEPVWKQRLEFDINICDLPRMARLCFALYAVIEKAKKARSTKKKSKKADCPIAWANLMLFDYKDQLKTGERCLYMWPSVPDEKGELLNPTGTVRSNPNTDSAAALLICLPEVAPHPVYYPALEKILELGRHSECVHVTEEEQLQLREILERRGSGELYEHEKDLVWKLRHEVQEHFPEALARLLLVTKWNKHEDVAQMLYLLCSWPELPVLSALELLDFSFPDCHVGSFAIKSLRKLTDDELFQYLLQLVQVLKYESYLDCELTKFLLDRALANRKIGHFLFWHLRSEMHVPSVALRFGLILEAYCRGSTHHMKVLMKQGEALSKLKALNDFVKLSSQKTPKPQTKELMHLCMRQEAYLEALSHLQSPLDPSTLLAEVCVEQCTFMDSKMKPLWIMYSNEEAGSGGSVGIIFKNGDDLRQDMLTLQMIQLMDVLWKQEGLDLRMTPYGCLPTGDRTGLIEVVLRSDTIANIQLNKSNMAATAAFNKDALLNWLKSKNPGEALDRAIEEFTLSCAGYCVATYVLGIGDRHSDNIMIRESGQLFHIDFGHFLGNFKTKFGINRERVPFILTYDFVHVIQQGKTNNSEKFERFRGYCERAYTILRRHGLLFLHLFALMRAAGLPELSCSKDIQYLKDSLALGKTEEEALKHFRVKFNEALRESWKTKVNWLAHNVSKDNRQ
Put plainly: Inhibition of human recombinant p110delta. The essentials: (§2)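 Recombinant p110/p85 complexes (p110d/p85 commercial; p110a/p85 and p110b/p85 prepared in-house), 0.1 µg enzyme with 10 µg L-α-phosphatidylinositol in Tris-HCl pH 7.4/NaCl/EDTA buffer, 1% DMSO final. 1 h at room temperature, stopped with HCl. Lipids extracted, resolved by TLC, radiolabel quantified. Means of two experiments.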

Test [4] addresses Phosphatidylinositol 4,5-bisphosphate 3-kinase catalytic subunit alpha isoform (Homo sapiens, UniProt P42336). Put plainly: Inhibition of human recombinant p110alpha. A digest of the protocol:
as §2

Test [5] addresses Phosphatidylinositol 4,5-bisphosphate 3-kinase catalytic subunit beta isoform (Homo sapiens, UniProt P42338). Briefly: Inhibition of human recombinant p110beta. The essentials: as §2

Sequence of Phosphatidylinositol 4,5-bisphosphate 3-kinase catalytic subunit beta isoform (P42338 whole entry, canonical isoform): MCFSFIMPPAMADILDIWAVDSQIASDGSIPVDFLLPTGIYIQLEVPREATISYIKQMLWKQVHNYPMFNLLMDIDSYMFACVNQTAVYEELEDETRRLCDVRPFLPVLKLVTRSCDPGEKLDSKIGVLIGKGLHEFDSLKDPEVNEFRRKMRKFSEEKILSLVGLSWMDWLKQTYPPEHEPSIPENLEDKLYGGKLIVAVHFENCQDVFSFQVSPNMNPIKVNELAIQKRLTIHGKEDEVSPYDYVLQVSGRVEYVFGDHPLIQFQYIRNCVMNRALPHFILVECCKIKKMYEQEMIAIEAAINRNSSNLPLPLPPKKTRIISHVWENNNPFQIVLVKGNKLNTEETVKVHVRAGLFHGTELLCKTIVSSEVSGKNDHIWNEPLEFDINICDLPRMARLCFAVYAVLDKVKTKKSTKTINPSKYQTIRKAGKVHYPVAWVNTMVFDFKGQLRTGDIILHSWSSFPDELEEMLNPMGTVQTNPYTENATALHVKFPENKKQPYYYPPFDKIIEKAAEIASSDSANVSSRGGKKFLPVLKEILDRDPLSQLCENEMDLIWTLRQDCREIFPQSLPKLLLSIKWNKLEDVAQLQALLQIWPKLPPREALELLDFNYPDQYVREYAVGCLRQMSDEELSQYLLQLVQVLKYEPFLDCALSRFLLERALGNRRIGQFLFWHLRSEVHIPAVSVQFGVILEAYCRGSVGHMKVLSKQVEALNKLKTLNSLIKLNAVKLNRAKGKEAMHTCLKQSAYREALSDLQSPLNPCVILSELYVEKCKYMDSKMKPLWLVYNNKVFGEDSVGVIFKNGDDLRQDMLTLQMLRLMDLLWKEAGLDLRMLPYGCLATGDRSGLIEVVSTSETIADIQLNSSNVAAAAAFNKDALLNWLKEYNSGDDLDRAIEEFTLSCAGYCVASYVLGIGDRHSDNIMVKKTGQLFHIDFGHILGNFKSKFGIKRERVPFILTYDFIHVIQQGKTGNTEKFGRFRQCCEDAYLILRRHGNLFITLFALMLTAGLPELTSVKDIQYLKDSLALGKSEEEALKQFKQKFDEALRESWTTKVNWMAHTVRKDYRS
Sequence of Phosphatidylinositol 4,5-bisphosphate 3-kinase catalytic subunit alpha isoform (P42336 whole entry, canonical isoform): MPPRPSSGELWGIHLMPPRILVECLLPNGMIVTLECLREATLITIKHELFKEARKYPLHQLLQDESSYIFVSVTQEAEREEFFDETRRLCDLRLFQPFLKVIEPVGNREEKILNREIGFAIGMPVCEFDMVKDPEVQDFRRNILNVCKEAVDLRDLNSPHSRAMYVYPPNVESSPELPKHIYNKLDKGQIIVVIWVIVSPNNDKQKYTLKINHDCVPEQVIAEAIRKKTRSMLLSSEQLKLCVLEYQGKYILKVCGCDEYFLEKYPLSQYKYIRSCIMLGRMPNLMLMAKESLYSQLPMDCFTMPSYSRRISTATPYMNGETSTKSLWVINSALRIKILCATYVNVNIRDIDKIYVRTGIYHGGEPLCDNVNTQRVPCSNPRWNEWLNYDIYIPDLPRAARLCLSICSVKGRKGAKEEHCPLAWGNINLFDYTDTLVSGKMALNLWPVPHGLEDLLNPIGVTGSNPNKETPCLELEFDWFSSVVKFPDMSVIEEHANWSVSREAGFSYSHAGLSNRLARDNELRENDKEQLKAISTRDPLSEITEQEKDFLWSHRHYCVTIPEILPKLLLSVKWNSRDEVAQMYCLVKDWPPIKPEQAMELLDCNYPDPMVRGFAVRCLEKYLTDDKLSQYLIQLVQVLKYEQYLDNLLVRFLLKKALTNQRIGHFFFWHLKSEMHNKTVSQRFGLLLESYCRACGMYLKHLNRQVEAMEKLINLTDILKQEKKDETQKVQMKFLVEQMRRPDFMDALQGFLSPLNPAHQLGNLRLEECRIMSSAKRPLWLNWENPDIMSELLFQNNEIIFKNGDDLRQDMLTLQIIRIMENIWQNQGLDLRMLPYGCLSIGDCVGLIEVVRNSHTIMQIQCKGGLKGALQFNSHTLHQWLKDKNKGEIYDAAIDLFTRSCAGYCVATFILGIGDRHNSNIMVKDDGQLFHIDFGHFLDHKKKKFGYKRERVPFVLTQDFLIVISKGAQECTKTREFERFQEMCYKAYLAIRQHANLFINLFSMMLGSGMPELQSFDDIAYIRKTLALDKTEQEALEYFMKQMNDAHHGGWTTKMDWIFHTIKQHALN

`Cc1ccc([N+](=O)[O-])cc1S(=O)(=O)N(C)/N=C/c1cnc2ccccn12`: the IC50 in test [1] is 0.35 µM; in test [2] it was 0.68 µM; in test [3] it was 5.4 µM; in test [4], 0.86 µM; in test [5] it was greater than 10 µM.

For the compound `Cc1ccc([N+](=O)[O-])cc1S(=O)(=O)N(C)/N=C/c1cnc2n1CCCC2`, the half-maximal inhibitory concentration (IC50) in test [1] was 10 µM; in test [2] it was 10 µM; in test [3], greater than 10 µM; in test [4] it was greater than 10 µM; in test [5], greater than 10 µM.

As for `Cc1ccc([N+](=O)[O-])cc1S(=O)(=O)N(C)/N=C/c1ncn2ccccc12`, the concentration for half-maximal inhibition (IC50) was 3.3 µM in test [1], greater than 10 µM in test [3], greater than 10 µM in test [4] and greater than 10 µM in test [5].

Regarding `Cc1ccc([N+](=O)[O-])cc1S(=O)(=O)N(C)/N=C/c1cn(C)c2ccccc12`, the IC50 in test [1] is 15 µM; in test [2] it was greater than 20 µM; in test [3] it was greater than 10 µM; in test [4], greater than 10 µM; in test [5] it was greater than 10 µM.

As to `Cc1ccc([N+](=O)[O-])cc1S(=O)(=O)N(C)/N=C/c1cnc2ccccc2c1`, the concentration for half-maximal inhibition (IC50) in test [1] was 3 µM; in test [2], 6 µM; in test [3], greater than 10 µM; in test [4] it was greater than 10 µM; in test [5], greater than 10 µM.

Take `Cc1ccc([N+](=O)[O-])cc1S(=O)(=O)N(C)/N=C/c1cncc2ccccc12`: the IC50 was 0.89 µM in test [1]; 0.5 µM in test [2]; 3.6 µM in test [3]; 0.8 µM in test [4]; greater than 10 µM in test [5].

Regarding `Cc1ccc([N+](=O)[O-])cc1S(=O)(=O)N(C)/N=C/c1cncc2ccc(Br)cc12`, the IC50 in test [1] is 5.1 µM; in test [2], 4.2 µM; in test [3] it was 9 µM; in test [4], 2.2 µM; in test [5], greater than 10 µM.

For `Cc1ccc([N+](=O)[O-])cc1S(=O)(=O)N(C)/N=C/c1onc2ccccc12`, the half-maximal inhibitory concentration (IC50) in test [1] is 3.9 µM; in test [2], 3.3 µM; in test [3] it was greater than 10 µM; in test [4], 5 µM; in test [5] it was greater than 10 µM.

For `Cc1ccc([N+](=O)[O-])cc1S(=O)(=O)N(C)/N=C/c1coc2ccccc12`, the IC50 in test [1] is 12 µM; in test [2], 8.5 µM; in test [3] it was greater than 10 µM; in test [4], greater than 10 µM; in test [5], greater than 10 µM.

Regarding `Cc1ccc([N+](=O)[O-])cc1S(=O)(=O)N(C)/N=C/c1cnc2ccc(Br)cn12`, in test [1], the midpoint of inhibition, the IC50, lay at 0.069 µM.

With `Cc1ccc([N+](=O)[O-])cc1S(=O)(=O)N(C)/N=C/c1ncc2ccccn12`, the IC50 in test [1] is 2.1 µM; in test [2], 1.2 µM; in test [3], greater than 10 µM; in test [4] it was greater than 10 µM; in test [5], greater than 10 µM.

Turning to `Cc1ccc([N+](=O)[O-])cc1S(=O)(=O)N(C)/N=C/c1ccnc2ccccc12`, the IC50 in test [1] is 1.5 µM; in test [2], 0.8 µM; in test [3], greater than 10 µM; in test [4], 2.3 µM; in test [5], greater than 10 µM.

`Cc1ccc([N+](=O)[O-])cc1S(=O)(=O)N(C)/N=C/c1cncc2cc(Br)ccc12`: the IC50 in test [1] was 6.6 µM; in test [2], 11 µM; in test [3] it was greater than 10 µM; in test [4], greater than 10 µM; in test [5] it was greater than 10 µM.

Consider `Cc1ccc([N+](=O)[O-])cc1S(=O)(=O)N(C)/N=C/c1cncc2c(Br)cccc12`, for which the IC50 is 5.7 µM in test [1]; 12 µM in test [2]; greater than 10 µM in test [3]; greater than 10 µM in test [4]; greater than 10 µM in test [5].

Regarding `Cc1ccc([N+](=O)[O-])cc1S(=O)(=O)N(C)/N=C/c1cncn1C`, the IC50 is greater than 20 µM in test [1]; greater than 20 µM in test [2]; greater than 10 µM in test [3]; greater than 10 µM in test [4]; greater than 10 µM in test [5].

Regarding `Cc1ccc([N+](=O)[O-])cc1S(=O)(=O)N(C)/N=C/c1csc2ccccc12`, the IC50 in test [1] was greater than 20 µM; in test [2], greater than 20 µM; in test [3], greater than 10 µM; in test [4], greater than 10 µM; in test [5] it was greater than 10 µM.

On to `Cc1ccc([N+](=O)[O-])cc1S(=O)(=O)N(C)/N=C/c1cccc2ccccc12`, for which the concentration for half-maximal inhibition (IC50) in test [1] is greater than 20 µM; in test [2], greater than 20 µM; in test [3], greater than 10 µM; in test [4], greater than 10 µM; in test [5], greater than 10 µM.
